Measurements: ChEMBL document CHEMBL5154713, “Illuminating a Dark Kinase: Structure-Guided Design, Synthesis, and Evaluation of a Potent Nek1 Inhibitor and Its Effects on the Embryonic Zebrafish Pronephros” (J Med Chem, 2022)

Target: T1, Serine/threonine-protein kinase Nek1 (Homo sapiens, UniProt Q96PY6)
T1 sequence (Q96PY6 whole entry): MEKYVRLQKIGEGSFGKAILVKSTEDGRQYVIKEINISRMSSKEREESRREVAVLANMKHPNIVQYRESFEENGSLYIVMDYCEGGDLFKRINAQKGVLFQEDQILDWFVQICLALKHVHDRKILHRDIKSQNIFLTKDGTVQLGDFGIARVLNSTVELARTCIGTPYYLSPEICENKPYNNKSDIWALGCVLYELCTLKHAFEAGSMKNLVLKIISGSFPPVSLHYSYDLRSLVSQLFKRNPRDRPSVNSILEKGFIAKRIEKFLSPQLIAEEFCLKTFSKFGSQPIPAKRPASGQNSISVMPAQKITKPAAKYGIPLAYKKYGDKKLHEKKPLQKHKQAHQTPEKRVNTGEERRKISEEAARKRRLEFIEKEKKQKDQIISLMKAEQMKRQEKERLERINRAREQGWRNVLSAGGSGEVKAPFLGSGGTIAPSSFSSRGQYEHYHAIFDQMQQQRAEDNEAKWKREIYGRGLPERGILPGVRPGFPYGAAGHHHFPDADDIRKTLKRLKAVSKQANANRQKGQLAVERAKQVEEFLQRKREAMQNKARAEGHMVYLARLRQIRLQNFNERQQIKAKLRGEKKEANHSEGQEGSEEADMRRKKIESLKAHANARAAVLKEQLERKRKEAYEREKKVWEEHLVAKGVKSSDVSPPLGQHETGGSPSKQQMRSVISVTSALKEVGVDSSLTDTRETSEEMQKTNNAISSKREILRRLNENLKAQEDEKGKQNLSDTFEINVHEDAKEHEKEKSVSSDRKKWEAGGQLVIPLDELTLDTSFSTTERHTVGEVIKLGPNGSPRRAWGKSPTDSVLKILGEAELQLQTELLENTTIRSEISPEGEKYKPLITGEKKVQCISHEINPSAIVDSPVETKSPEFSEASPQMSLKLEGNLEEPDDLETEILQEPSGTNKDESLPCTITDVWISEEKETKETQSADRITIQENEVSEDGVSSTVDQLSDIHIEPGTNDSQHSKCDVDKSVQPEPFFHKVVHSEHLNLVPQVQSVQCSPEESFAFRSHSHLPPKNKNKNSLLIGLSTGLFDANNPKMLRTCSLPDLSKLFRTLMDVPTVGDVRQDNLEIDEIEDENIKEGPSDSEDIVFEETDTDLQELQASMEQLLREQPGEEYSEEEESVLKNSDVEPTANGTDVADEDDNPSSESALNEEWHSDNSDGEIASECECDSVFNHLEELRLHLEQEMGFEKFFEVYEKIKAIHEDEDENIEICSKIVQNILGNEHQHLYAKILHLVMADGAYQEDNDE
Assay: Inhibition of human recombinant NEK1 (1 to 505 residues) using RLGRDKYKTLRQIRQ as substrate incubated for 40 mins in presence of [gamma-33P]-ATP by radiometric scintillation counting assay
Method in brief: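 Eurofins IC50Profiler radiometric assay on recombinant human Nek1 (1−505), ATP at 10 μM or 90 μM (near Km). Nine concentrations at half-log steps from 10 μM to 1 nM, with vehicle controls. IC50 and 95% CI obtained by four-parameter nonlinear regression. Mean of two independent experiments.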

Question: How did the IC50 turn out when O=S(=O)(N[C@@H](CO)Cc1c[nH]c2ccccc12)c1ccc(-c2ccnc3[nH]ccc23)cc1 was run?
Answer: Its IC50 is 330 nM.
